T1: Catechol O-methyltransferase (Rattus norvegicus) (UniProt P22734)
T1 sequence (whole entry): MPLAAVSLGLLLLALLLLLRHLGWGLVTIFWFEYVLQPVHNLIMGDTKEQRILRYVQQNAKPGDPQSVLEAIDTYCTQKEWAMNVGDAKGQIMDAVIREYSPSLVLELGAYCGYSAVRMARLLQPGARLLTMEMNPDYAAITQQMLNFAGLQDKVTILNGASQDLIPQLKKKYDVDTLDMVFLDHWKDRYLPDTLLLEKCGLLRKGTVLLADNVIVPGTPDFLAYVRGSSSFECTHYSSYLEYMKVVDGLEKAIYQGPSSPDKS


Columns and labels:
[1] = system: Mus musculus; assay: Induction of DL-norepinephrine-7-3H release from ARS HA(ICR)f outbred Swiss albino mouse heart assessed as remaining level at 10 mg/kg, sc after 2 hrs relative to control; type: functional; conditions: route subcutaneous
Summary of the method: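 Mice (about 20 g) given 1.0 nmol (5 μCi) Norepi-3H iv by tail vein in isotonic NaCl with heparin. Compound 10 mg/kg sc 1 hr later; saline-injected controls. Hearts removed, homogenized in 10 vol 0.4 N HClO4 and centrifuged; tritium in the supernatant counted. Expressed as % of control, mean of duplicate determinations with five mice each.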

[2] = target: T1, Catechol O-methyltransferase (Rattus norvegicus); assay: Competitive inhibition of Sprague-Dawley rat liver COMT assessed as inhibition of methyl group transformation from SAM to DL-epinephrine-7-14C after 10 mins by scintillation spectrophotometric analysis
Summary of the method: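 Partially purified rat liver COMT (calcium phosphate stage). SAM 1.0 mM as methyl donor, Epi-14C 0.05 μCi, epinephrine varied 54-404 μM, 10 min, stopped with borate pH 10.0. Radiolabeled metanephrine and paranephrine extracted with toluene-isoamyl alcohol (3:2) and counted. Reciprocal velocity vs reciprocal epinephrine plots give the inhibition pattern; Ki by Cleland's procedure.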

[3] = substrate: Oc1cc2c(cc1O)CNCC2; assay: (§1) Activity of Sprague-Dawley rat liver COMT using [14CH3]-SAM as methyl group donor after 10 mins by scintillation spectrophotometric analysis
Summary of the method: (§2)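 Rat liver COMT (male Sprague-Dawley, 180-200 g) purified through the calcium phosphate stage, approx 50-fold. Test catechol at 50-500 μM as substrate, SAM 1.0 mM with SAM-14CH3 0.05 μCi, 10 min incubation, stopped with borate buffer pH 10.0. O-methylated product extracted into toluene-isoamyl alcohol (3:2) and counted. Km and Vmax from double-reciprocal plots using Cleland's equations.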

[4] = substrate: CC1(C)CNCc2cc(O)c(O)cc21; assay: as §1; summary of the method: as §2
[5] = substrate: CN1Cc2cc(O)c(O)cc2C(C)(C)C1; assay: as §1; summary of the method: as §2
[6] = substrate: CN1CCc2cc(O)c(O)cc2C1; assay: as §1; summary of the method: as §2
[7] = substrate: CNC[C@H](O)c1ccc(O)c(O)c1; assay: as §1; summary of the method: as §2
[8] = substrate: CC1CN(C)Cc2cc(O)c(O)cc21; assay: as §1; summary of the method: as §2

Molecule | Activity [1] | Kis [2] | further results
Br.CC1CN(C)Cc2cc(O)c(O)cc21 (centres undefined) | 107% | 101 µM | 
Br.CN1CCc2cc(O)c(O)cc2C1 | 104% | 152 µM | 
C[N+]1(C)CCc2cc(O)c(O)cc2C1.[Br-] | 43% | 191 µM | 
Br.CC1(C)CNCc2cc(O)c(O)cc21 | 103% | 259 µM | 
Br.CN1Cc2cc(O)c(O)cc2C(C)(C)C1 | 115% | 187 µM | 
Br.Oc1cc2c(cc1O)CNCC2 | 63% | 196 µM | 
Catechol O-methyltransferase (Rattus norvegicus), P22734 (protein) MPLAAVSLGLLLLALLLLLRHLGWGLVTIFWFEYVLQPVHNLIMGDTKEQRILRYVQQNAKPGDPQSVLEAIDTYCTQKEWAMNVGDAKGQIMDAVIREYSPSLVLELGAYCGYSAVRMARLLQPGARLLTMEMNPDYAAITQQMLNFAGLQDKVTILNGASQDLIPQLKKKYDVDTLDMVFLDHWKDRYLPDTLLLEKCGLLRKGTVLLADNVIVPGTPDFLAYVRGSSSFECTHYSSYLEYMKVVDGLEKAIYQGPSSPDKS |  |  | Km [3]: 540 µM; Vmax [3]: 15.5 nmol/mg/min; Km [4]: 310 µM; Vmax [4]: 17.4 nmol/mg/min; Km [5]: 410 µM; Vmax [5]: 12.1 nmol/mg/min; Km [6]: 670 µM; Vmax [6]: 18.5 nmol/mg/min; Km [7]: 398 µM; Vmax [7]: 19.8 nmol/mg/min; Km [8]: 754 µM; Vmax [8]: 21.2 nmol/mg/min
